How the values were obtained:
[1] = tested on: HL-60; assay: Cytotoxicity against human HL60 cells after 48 hrs; assay type: functional, cell-based; settings: HL-60, 48 h
How it was run: (§1)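 Exponentially growing cells maintained in supplemented RPMI-1640 medium. Exposed to a range of compound concentrations for 48 h. Growth inhibition measured by MTT and SRB assays. IC50 reported as the mean of three independent experiments.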

[2] = tested on: HeLa; assay: Cytotoxicity against human HeLa cells after 48 hrs; assay type: functional, cell-based; how it was run: as §1
[3] = tested on: Bel-7402; assay: Cytotoxicity against human Bel7402 cells after 48 hrs; assay type: functional, cell-based; settings: Bel-7402, 48 h; how it was run: as §1
[4] = biological target: T1, Dihydrofolate reductase (Homo sapiens, UniProt P00374); assay: Inhibition of human recombinant DHFR by spectrophotometry
T1 sequence (P00374 whole entry): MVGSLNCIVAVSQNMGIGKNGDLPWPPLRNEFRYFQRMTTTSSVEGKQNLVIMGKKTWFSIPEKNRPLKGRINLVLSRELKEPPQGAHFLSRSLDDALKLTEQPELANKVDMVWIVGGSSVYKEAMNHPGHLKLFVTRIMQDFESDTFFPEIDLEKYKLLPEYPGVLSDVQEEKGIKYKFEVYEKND

[5] = tested on: BGC-823; assay: Cytotoxicity against human BGC823 cells after 48 hrs; assay type: functional, cell-based; settings: BGC-823, 48 h; how it was run: as §1

Row | Compound | IC50 [1] [µM] | IC50 [2] [µM] | IC50 [3] [µM] | IC50 [4] [µM] | IC50 [5] [µM]
1 | Nc1nc(N)c2c(n1)CCC(CNc1ccc(C(=O)NC(CCC(=O)O)C(=O)O)cc1)N2 (centres undefined) | 0.9 | 0.96 | 87.9 | 0.56 | 0.44
2 | C=CCN1c2c(N)nc(N)nc2CCC1CNc1ccc(C(=O)NC(CCC(=O)O)C(=O)O)cc1 (centres undefined) | 0.7 | 7.85 | 42.2 | 1.41 | 5.2
3 | C=CCN(CC1CCc2nc(N)nc(N)c2N1CC=C)c1ccc(C(=O)NC(CCC(=O)O)C(=O)O)cc1 (centres undefined) | 1.42 | 21.7 | 7.1 | 2.15 | 2.43
4 | C=CCN1c2c(N)nc(N)nc2CCC1CNc1ccc(C(=O)NC(CCC(=O)O)C(=O)O)cc1Br (centres undefined) | 0.57 | 0.9 | 1.2 | 2.37 | 6.59
5 | Nc1nc(N)c2c(n1)CCC(CNc1ccc(C(=O)NC(CCC(=O)O)C(=O)O)cc1Br)N2CC(Br)CBr (centres undefined) | 48.8 | 19.4 | 257 | 9.34 | 22.6
6 | CN(Cc1cnc2nc(N)nc(N)c2n1)c1ccc(C(=O)N[C@@H](CCC(=O)O)C(=O)O)cc1 [METHOTREXATE] | 0.21 | 0.1 | 82.3 |  | 0.11

Source: ChEMBL document CHEMBL1153868, “Novel 8-deaza-5,6,7,8-tetrahydroaminopterin derivatives as dihydrofolate inhibitor: design, synthesis and antifolate activity” (Eur J Med Chem, 2009)
